Laboratory results: ChEMBL document CHEMBL4477197, “Antitumor Activity of Spicatoside A by Modulation of Autophagy and Apoptosis in Human Colorectal Cancer Cells” (J Nat Prod, 2016)
Calls of active or inactive are those of the source. The calls are words filed in the database; no cut-off is given here.

Key:
A549 = test: Antiproliferative activity against human A549 cells after 24 to 72 hrs by SRB assay; assay type: functional, cell-based
Method in brief: (§1)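 Cells from ATCC were grown at 37 °C in 5% CO2, in RPMI 1640 (A549, HCT116, SNU-638) or DMEM (MDA-MB-231, SK-HEP-1, MRC5) with 10% FBS. They were seeded at 6 × 10^3 cells/well for 24 h, then exposed for 72 h. Cells were TCA-fixed, stained with 0.4% SRB, and read at 515 nm against day-zero plates. IC50 came from nonlinear regression, as means ± SD.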

HCT-116 [1] = test: Antiproliferative activity against human HCT116 cells after 24 to 72 hrs by SRB assay; assay type: functional, cell-based; method in brief: as §1
SNU-638 = test: Antiproliferative activity against human SNU638 cells after 24 to 72 hrs by SRB assay; assay type: functional, cell-based; method in brief: as §1
SK-HEP1 = test: Antiproliferative activity against human SKHEP1 cells after 24 to 72 hrs by SRB assay; assay type: functional, cell-based; method in brief: as §1
HCT-116 [2] = test: Induction of autophagy in human HCT116 cells assessed as formation of acidic vesicular organelles at 20 uM after 24 hrs by acridine orange staining based assay relative to control; assay type: functional, cell-based
Method in brief: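 Cells were seeded at 1 × 10^5/well, grown 24 h, then treated 24 h with 20 μM compound, 2.5 nM bafilomycin A1, or both. They were stained with acridine orange (2 μg/mL) for 15 min and washed in DPBS. AO-positive cells were quantified by high-content imaging and expressed as an index versus vehicle. Triplicates.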

HCT-116 [3] = test: Induction of autophagy in human HCT116 cells assessed as accumulation of beclin 1 after 24 hrs by Western blot analysis; assay type: functional, cell-based
Method in brief: (§2)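 HCT116 cells were cultured 24 h with the indicated concentrations. Lysates were made in SDS buffer with NaF and orthovanadate and quantified by BCA; 10–30 μg protein was separated by 6–15% SDS-PAGE and transferred to PVDF. After 5% BSA blocking, blots were probed for LC3-II, beclin 1, p62, LAMP1 and cathepsin D, with ECL detection.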

HCT-116 [4] = test: Induction of autophagy in human HCT116 cells assessed as upregulation of cathepsin D expression at 10 to 30 uM after 24 hrs by Western blot analysis; assay type: functional, cell-based; method in brief: as §2
[5] = Inhibition of PI3K/Akt/mTOR in human HCT116 cells assessed as downregulation of PI3K p101 at 10 to 30 uM after 24 hrs by Western blot analysis; assay type: cell-based
Method in brief: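 HCT116 cells were lysed after 24 h with the indicated concentrations. PI3K, PTEN, Akt and mTOR were immunoblotted (SDS-PAGE, PVDF, 5% BSA block, ECL).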

[6] = molecular target: c-Jun N-terminal kinase, JNK (Homo sapiens) (UniProt P45983+P53779+P45984); test: Activation of JNK in human HCT116 cells after 24 hrs by Western blot analysis; assay type: cell-based
[7] = molecular target: Cellular tumor antigen p53 (Homo sapiens) (UniProt P04637); test: Induction of p53 expression in human HCT116 cells after 24 hrs by Western blot analysis; assay type: cell-based
[8] = molecular target: Cellular tumor antigen p53 (Homo sapiens) (UniProt P04637); test: Induction of p53 expression in human HCT116 cells assessed as increase in p21 levels after 24 hrs by Western blot analysis; assay type: cell-based
HCT-116 [9] = test: Induction of apoptosis in human HCT116 cells assessed as cell rounding after 48 hrs; assay type: functional, cell-based
HCT-116 [10] = test: Cell cycle arrest in human HCT116 cells assessed as accumulation at subG1 phase at 20 uM after 48 hrs by propidium iodide staining based flow cytometry; assay type: functional
HCT-116 [11] = test: Cell cycle arrest in human HCT116 cells assessed as accumulation at subG1 phase at 30 uM after 48 hrs by propidium iodide staining based flow cytometry; assay type: functional
HCT-116 [12] = test: Induction of apoptosis in human HCT116 cells at 20 uM after 48 hrs by Annexin V-FITC/propidium iodide staining based flow cytometry; assay type: functional
Method in brief: (§3)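 HCT116 cells were treated 48 h, then resuspended in binding buffer at 1 × 10^6 cells/mL. They were stained with annexin V-FITC and PI for 20 min at room temperature in the dark, diluted and analyzed immediately by flow cytometry for annexin V-positive cells. n = 3.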

HCT-116 [13] = test: Induction of apoptosis in human HCT116 cells at 30 uM after 48 hrs by Annexin V-FITC/propidium iodide staining based flow cytometry; assay type: functional; method in brief: as §3
HCT-116 [14] = test: Induction of apoptosis in human HCT116 cells assessed as upregulation of Bax levels at 10 to 30 uM after 48 hrs by Western blot analysis; assay type: functional, cell-based
HCT-116 [15] = test: Induction of apoptosis in human HCT116 cells assessed as activation of caspase 9 at 10 to 30 uM after 48 hrs by Western blot analysis; assay type: functional, cell-based
Method in brief: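 HCT116 cells were treated with the indicated concentrations for 48 h. Lysates were prepared in SDS sample buffer and 10–30 μg protein was separated by SDS-PAGE, blotted to PVDF and blocked in 5% BSA. Cleaved caspase-8, -9, -3 and PARP were detected by ECL.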

HCT-116 [16] = test: Induction of apoptosis in human HCT116 cells assessed as PARP cleavage at 30 uM upto 48 hrs by Western blot analysis; assay type: functional, cell-based
Method in brief: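 Time course: HCT116 cells were exposed to 30 μM compound for 6, 12, 24, 36 and 48 h. LC3-II, beclin 1, cleaved caspase-8 and cleaved PARP were measured by Western blot (SDS-PAGE, PVDF, ECL) with β-actin as internal standard.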

HCT-116 [17] = test: Induction of autophagy in human HCT116 cells assessed as accumulation of LC3-2 at 30 uM after 24 hrs in presence of autophagy inhibitor 3-MA by Western blot analysis; assay type: functional, cell-based
Method in brief: (§4)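 HCT116 cells were pretreated 1 h with 2 mM 3-MA, then given 30 μM compound for a further 24 h. Whole-cell lysates were immunoblotted for LC3-II and cleaved PARP, with β-actin as loading standard and ECL detection. Blots are representative of three separate determinations.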

HCT-116 [18] = test: Induction of apoptosis in human HCT116 cells assessed as PARP cleavage at 30 uM after 24 hrs in presence of autophagy inhibitor 3-MA by Western blot analysis; assay type: functional, cell-based; method in brief: as §4
HCT-116 [19] = test: Induction of beclin 1 cleavage in human HCT116 cells at 30 uM after 48 hrs in presence of caspase-8 inhibitor z-IETD-FMK by Western blot analysis; assay type: functional, cell-based
Method in brief: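 HCT116 cells were cultured 48 h with 30 μM compound, with or without 20 μM z-IETD-FMK. Lysates were made in SDS loading buffer and 10–30 μg protein was resolved by 6–15% SDS-PAGE and transferred to PVDF. Blots were probed for cleaved caspase-8, beclin 1, cleaved beclin 1 and LC3-II, and detected by ECL.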

Mus musculus = test: Induction of PARP cleavage in human HCT116 cells xenografted in BALB/c-nu mouse at 2.5 to 5 mg/kg, ip administered three times per week for 28 days measured post dosing by Western blot analysis; assay type: functional, organism-based
Method in brief: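 Excised xenograft tumors (2.5 or 5 mg/kg ip, three times weekly for 28 days) were frozen. Portions were thawed on ice and homogenized in Complete Lysis Buffer, then protein was quantified. Cleaved PARP was detected by Western blot with β-actin as internal standard; blots shown are representative of three determinations.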

Cellular tumor antigen p53 (Homo sapiens), sequence (P04637 whole entry, looked up): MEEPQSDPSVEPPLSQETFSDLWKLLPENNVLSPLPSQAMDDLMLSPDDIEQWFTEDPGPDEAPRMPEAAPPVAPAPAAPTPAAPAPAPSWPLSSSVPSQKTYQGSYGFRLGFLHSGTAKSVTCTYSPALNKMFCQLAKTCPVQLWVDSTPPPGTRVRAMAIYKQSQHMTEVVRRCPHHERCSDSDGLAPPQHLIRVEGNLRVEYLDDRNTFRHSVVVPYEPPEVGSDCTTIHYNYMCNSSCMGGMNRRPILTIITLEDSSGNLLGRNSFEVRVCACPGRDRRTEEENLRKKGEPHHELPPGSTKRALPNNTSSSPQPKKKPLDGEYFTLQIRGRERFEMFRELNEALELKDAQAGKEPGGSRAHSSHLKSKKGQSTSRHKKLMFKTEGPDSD

IC50 (A549): 26 µM
IC50 (HCT-116 [1]): 13.8 µM
IC50 (SNU-638): 14.8 µM
IC50 (SK-HEP1): 15.5 µM
Activity [6]: inactive
Activity [7]: Dose-dependent effect
Activity [8]: Dose-dependent effect
SMILES: C[C@H]1CC[C@@]2(OC1)O[C@H]1C[C@H]3[C@@H]4CC=C5C[C@@H](O)C[C@@H](O[C@@H]6O[C@H](C)[C@H](O)[C@H](O[C@@H]7OC[C@@H](O)[C@H](O)[C@H]7O)[C@H]6O[C@@H]6O[C@H](CO)[C@@H](O)[C@H](O)[C@H]6O)[C@]5(C)[C@H]4CC[C@]3(C)[C@H]1[C@@H]2C
Activity (HCT-116 [2]): Active
Activity (HCT-116 [3]): Dose-dependent effect
Activity (HCT-116 [4]): Active
inhibition [5]: Active
Activity (HCT-116 [9]): Active
Activity (HCT-116 [10]): 12.56%
Activity (HCT-116 [11]): 45.37%
Activity (HCT-116 [12]): 18.58%
Activity (HCT-116 [13]): 24.58%
Activity (HCT-116 [14]): Active
Activity (HCT-116 [15]): Active
Activity (HCT-116 [16]): Active
Activity (HCT-116 [17]): inactive
Activity (HCT-116 [18]): Active
Activity (HCT-116 [19]): inactive
Activity (Mus musculus): Active
